A short description of data set [1]: Drug uptake in rat brain administered as iv cassette dose. The data set is classed as ADME, organism-based. The conditions noted are these: in vivo. The procedure, abridged:
(§1)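 Cassette dosing in male Sprague-Dawley rats (~300 g, n = 1 per experiment), with carotid artery and jugular vein catheters. Animals acclimated about one week with food and water ad libitum. Plasma (ng/mL) and brain (ng/g) levels were measured and Kp calculated.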

The nature of data set [2]: Fraction unbound in rat plasma after 4 hrs by equilibrium dialysis method. The data set is classed as ADME, cell-free.
The nature of data set [3]: Drug uptake in cerebrospinal fluid of Sprague-Dawley rat model of haloperidol-induced catalepsy at 10 mg/kg, po. Conditions: in vivo, read-out: Drug uptake. The data set is classed as ADME, organism-based. The gist of the method: (§2)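 Male Sprague-Dawley rats given haloperidol 0.75 mg/kg i.p., then returned to cages for 60 min. Compound 10 mg/kg was dosed orally 30 min before catalepsy testing. Plasma, brain and CSF were then assayed, and free levels reported.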

The subject of data set [4] is Rattus norvegicus. The data set is described as follows: Reversal of haloperidol-induced catalepsy in Sprague-Dawley rat assessed as decrease in latency to remove forepaws from bar at 10 mg/kg, po administered 30 mins prior to test. The data set is classed as functional, organism-based. The procedure, abridged: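 Male Sprague-Dawley rats were randomized and given haloperidol 0.75 mg/kg i.p., then 60 min in home cage. Vehicle or compound (10 mg/kg) was given orally 30 min before catalepsy testing, N = 11–12 rats/group. Data analyzed by one-way ANOVA with Dunnett's test versus vehicle + haloperidol.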

Data set [5] deals with Metabotropic glutamate receptor 4 (Rattus norvegicus, UniProt P31423). The data set is described as follows: Positive allosteric modulation of rat mGlu4 receptor expressed in HEK cells co-expressing GIRK1/2 assessed as increase in glutamate-induced thallium flux preincubated for 140 secs followed by glutamate addition and measured after 2.5 mins by FluoZin-2-AM dye based fluorescence assay. The data set is classed as cell-based. The gist of the method: (§3)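 HEK cells co-expressing rat mGlu4 and GIRK1/2 were loaded for 1 h at room temperature with FluoZin-2 AM (330 nM final) in HBSS/20 mM HEPES pH 7.4. Compound was incubated 140 s, then thallium buffer with or without agonist was added. Reading continued for 2.5 min at room temperature. Potency was fitted by four-parameter logistic.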

A short description of data set [6]: Volume of distribution at steady state in rat administered as iv cassette dose. The data set is classed as ADME, organism-based. Conditions: in vivo, read-out: Vdss. The procedure, abridged: (§4)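 IV cassette in male Sprague-Dawley rats (~300 g, n = 1 per experiment), cannulated in carotid artery and jugular vein and acclimated about one week. Plasma clearance, Vss, t1/2 and MRT were derived.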

For data set [7], the target named is Metabotropic glutamate receptor 4 (Rattus norvegicus) (UniProt P31423). The data set is described as follows: Positive allosteric modulation of rat mGlu4 receptor expressed in HEK cells co-expressing GIRK1/2 assessed as increase in glutamate-induced thallium flux preincubated for 140 secs followed by glutamate addition and measured after 2.5 mins by FluoZin-2-AM dye based fluorescence assay relative to control. The data set is classed as cell-based. The gist of the method:
as §3

A short description of data set [8]: Drug uptake in brain of Sprague-Dawley rat model of haloperidol-induced catalepsy at 10 mg/kg, po. The data set is classed as ADME, organism-based. Conditions: in vivo, read-out: Drug uptake. The procedure, abridged:
as §2

Data set [9] addresses T1, Metabotropic glutamate receptor 4 (Homo sapiens, UniProt Q14833). The data set is described as follows: Positive allosteric modulation of human mGlu4 receptor expressed in CHO cells co-expressing Gqi5 assessed as increase in glutamate-induced calcium mobilization preincubated for 142 secs followed by EC20 glutamate addition and measured after 147 secs by Fluo-4-AM dye based fluorescence assay relative to control. The data set is classed as functional, cell-based. The gist of the method:
(§5)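 CHO cells expressing human mGlu4 and Gqi5, plated at 30,000 cells/well and grown overnight at 37 °C, 5% CO2. Cells were loaded with 1 μM Fluo-4 AM for 45 min at 37 °C in HBSS/20 mM HEPES/2.5 mM probenecid. Compounds were run as 10-point, 1:3 dilution series. After 142 s, EC20 glutamate was added; 147 s later, EC80 glutamate. Fluorescence was normalized to the maximal glutamate response. EC50 and %Glu Max were fitted by four-parameter logistic, with maximum normalized to PHCCC.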

Data set [10] is described as follows: Plasma concentration in Sprague-Dawley rat model of haloperidol-induced catalepsy at 10 mg/kg, po. The data set is classed as ADME, organism-based. Conditions: in vivo. The gist of the method: as §2
Data set [11] addresses Metabotropic glutamate receptor 7 (Rattus norvegicus) (UniProt P35400). The data set is described as follows: Allosteric modulation of rat mGlu7 receptor expressed in HEK cells co-expressing GIRK1/2 assessed as change in glutamate-induced thallium flux preincubated for 2.5 mins followed by glutamate addition by FluoZin-2-AM dye based fluorescence assay. The data set is classed as cell-based.

Data set [12] is described as follows: Half life in rat administered as iv cassette dose. The data set is classed as ADME, organism-based. Conditions: in vivo. The gist of the method: as §4
Data set [13] is described as follows: Brain to plasma partition coefficient, Kp of the compound in rat administered as iv cassette dose. The data set is classed as ADME, organism-based. The conditions noted are these: brain and plasma, read-out: Kp. The procedure, abridged: as §1
Data set [14] has as its target T2, Cytochrome P450 1A2 (Homo sapiens, UniProt P05177).
T2 sequence (P05177 whole entry): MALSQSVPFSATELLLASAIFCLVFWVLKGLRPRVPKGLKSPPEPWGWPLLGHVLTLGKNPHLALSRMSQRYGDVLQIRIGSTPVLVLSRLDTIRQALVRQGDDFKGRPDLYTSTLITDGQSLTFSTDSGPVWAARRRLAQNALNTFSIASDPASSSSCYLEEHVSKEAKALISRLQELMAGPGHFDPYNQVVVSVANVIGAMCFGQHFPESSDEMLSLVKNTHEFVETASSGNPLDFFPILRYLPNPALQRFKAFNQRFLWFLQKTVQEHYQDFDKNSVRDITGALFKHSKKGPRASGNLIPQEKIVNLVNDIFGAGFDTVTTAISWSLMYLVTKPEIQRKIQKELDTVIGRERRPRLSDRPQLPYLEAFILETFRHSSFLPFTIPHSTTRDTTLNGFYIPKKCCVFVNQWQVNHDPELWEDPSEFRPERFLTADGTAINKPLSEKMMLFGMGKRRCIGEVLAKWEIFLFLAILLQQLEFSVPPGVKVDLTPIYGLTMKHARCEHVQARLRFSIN
The data set is described as follows: Inhibition of CYP1A2 in human liver microsomes using phenacetin as substrate preincubated for 15 mins followed by substrate addition and measured after 8 mins by LC-MS/MS analysis. The data set is classed as ADME. The gist of the method:
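IC50 for CYP1A2 inhibition determined in human liver microsomes using specific probe substrate-metabolite pairs.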

Data set [15] can be described thus: Plasma concentration in rat administered as iv cassette dose. The data set is classed as ADME, organism-based. The conditions noted are these: in vivo. The gist of the method:
as §1

A short description of data set [16]: Intrinsic clearance in rat liver microsomes at 1 uM preincubated for 5 mins followed by NADPH addition measured up to 45 mins by LC-MS/MS analysis. The data set is classed as ADME, Microsome. Conditions: read-out: CLH. The gist of the method:
(§6)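 Intrinsic and predicted hepatic clearance derived from liver microsome incubations.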

The nature of data set [17]: Clearance in rat administered as iv cassette dose. The data set is classed as ADME, organism-based. Conditions: in vivo. The procedure, abridged:
as §4

Data set [18] is described as follows: Fraction unbound in human plasma after 4 hrs by equilibrium dialysis method. The data set is classed as ADME, cell-free.
The nature of data set [19]: Intrinsic clearance in human liver microsomes at 1 uM preincubated for 5 mins followed by NADPH addition measured up to 45 mins by LC-MS/MS analysis. The conditions noted are these: read-out: CLH. The data set is classed as ADME, Microsome. The gist of the method: as §6
The target of data set [20] is T1, Metabotropic glutamate receptor 4. The data set is described as follows: Positive allosteric modulation of human mGlu4 receptor expressed in CHO cells co-expressing Gqi5 assessed as increase in glutamate-induced calcium mobilization preincubated for 142 secs followed by EC20 glutamate addition and subsequent EC80 glutamate addition after 147 secs by Fluo-4-AM dye based fluorescence assay. The data set is classed as functional, cell-based. The gist of the method: as §5

Data set [21] is described as follows: Unbound plasma concentration in Sprague-Dawley rat model of haloperidol-induced catalepsy at 10 mg/kg, po. Conditions: in vivo. The data set is classed as ADME, organism-based. The procedure, abridged: as §2

Activity calls are given as the source filed them. The calls are words filed in the database; no cut-off is given here.

T1 sequence (Q14833 whole entry): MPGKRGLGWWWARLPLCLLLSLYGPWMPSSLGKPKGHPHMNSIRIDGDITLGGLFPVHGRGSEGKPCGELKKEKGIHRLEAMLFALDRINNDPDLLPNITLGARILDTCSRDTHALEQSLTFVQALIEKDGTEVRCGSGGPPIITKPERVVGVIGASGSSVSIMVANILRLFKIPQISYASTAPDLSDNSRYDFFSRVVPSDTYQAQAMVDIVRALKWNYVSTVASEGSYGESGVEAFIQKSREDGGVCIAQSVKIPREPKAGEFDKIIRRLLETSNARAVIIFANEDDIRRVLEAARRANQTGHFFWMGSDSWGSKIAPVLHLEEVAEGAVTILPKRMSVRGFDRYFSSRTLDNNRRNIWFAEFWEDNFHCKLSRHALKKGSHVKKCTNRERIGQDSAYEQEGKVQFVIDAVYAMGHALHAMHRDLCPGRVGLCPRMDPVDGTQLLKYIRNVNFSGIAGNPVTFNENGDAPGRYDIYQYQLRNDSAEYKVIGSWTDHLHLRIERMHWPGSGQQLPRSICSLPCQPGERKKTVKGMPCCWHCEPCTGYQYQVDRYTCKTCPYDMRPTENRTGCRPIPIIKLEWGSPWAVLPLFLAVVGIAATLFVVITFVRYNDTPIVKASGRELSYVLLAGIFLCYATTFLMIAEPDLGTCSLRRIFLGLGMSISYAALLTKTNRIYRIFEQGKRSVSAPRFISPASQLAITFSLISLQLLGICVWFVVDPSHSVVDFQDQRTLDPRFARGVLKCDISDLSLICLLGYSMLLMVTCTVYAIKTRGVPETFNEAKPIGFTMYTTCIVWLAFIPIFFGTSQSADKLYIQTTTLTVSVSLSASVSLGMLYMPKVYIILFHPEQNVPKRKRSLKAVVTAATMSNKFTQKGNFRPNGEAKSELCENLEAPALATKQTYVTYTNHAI
Sequence of Metabotropic glutamate receptor 4 (Rattus norvegicus, UniProt P31423) (P31423 whole entry): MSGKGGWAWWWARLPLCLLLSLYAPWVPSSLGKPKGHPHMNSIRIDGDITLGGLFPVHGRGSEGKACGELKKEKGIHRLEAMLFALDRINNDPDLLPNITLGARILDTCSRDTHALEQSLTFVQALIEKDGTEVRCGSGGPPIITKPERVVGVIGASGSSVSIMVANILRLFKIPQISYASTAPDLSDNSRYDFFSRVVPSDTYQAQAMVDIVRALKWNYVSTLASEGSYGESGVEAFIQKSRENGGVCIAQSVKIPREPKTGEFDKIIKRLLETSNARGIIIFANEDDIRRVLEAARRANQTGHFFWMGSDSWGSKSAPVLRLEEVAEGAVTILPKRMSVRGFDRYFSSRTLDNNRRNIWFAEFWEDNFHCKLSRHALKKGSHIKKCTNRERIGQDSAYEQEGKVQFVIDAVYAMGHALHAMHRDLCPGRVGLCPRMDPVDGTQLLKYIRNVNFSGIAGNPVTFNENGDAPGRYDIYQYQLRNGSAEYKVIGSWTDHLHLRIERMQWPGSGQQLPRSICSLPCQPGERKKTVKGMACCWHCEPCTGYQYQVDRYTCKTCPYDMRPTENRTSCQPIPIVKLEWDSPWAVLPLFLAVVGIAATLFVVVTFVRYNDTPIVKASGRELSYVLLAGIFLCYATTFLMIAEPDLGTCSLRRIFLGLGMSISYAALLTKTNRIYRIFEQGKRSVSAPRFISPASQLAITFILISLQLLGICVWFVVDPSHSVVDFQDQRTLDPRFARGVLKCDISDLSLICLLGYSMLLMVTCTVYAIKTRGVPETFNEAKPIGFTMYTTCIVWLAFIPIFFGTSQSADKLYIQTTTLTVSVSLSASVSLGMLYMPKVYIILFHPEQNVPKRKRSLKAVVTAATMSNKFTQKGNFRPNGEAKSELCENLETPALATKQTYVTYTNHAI
Sequence of Metabotropic glutamate receptor 4 (Rattus norvegicus) (P31423 whole entry): as above
Sequence of Metabotropic glutamate receptor 7 (Rattus norvegicus) (P35400 whole entry): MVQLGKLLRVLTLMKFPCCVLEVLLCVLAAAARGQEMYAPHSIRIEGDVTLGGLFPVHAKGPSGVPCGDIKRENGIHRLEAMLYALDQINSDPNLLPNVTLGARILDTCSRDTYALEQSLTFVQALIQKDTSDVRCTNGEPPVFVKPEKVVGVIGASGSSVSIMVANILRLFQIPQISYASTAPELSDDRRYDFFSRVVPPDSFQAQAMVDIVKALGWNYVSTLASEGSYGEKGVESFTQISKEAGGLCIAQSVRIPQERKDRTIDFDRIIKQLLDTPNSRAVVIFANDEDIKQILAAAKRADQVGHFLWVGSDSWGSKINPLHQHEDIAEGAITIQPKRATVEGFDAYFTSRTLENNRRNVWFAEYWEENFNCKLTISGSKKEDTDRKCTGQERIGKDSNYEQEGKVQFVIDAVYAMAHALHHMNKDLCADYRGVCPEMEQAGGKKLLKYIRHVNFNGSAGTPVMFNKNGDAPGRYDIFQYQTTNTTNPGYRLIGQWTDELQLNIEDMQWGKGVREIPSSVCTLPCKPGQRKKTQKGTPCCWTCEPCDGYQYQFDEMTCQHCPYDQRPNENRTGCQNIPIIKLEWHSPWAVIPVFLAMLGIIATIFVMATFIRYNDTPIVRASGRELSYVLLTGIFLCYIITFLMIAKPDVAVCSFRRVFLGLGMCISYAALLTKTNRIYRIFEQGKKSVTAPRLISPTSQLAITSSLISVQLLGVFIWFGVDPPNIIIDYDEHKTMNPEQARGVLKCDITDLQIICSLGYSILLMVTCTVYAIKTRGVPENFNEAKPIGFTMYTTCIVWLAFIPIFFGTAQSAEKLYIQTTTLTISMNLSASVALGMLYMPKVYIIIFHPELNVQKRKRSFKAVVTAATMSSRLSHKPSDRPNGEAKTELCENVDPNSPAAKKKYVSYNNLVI

Regarding `O=C(NC1CC(F)(F)C1)c1nsc2cc(Nc3n[nH]c4cccnc34)ccc12`, in data set [1], the Drug uptake stood at 107 ng/g. The fraction unbound at 4 h was found to be 0.005 in data set [2] and 0.024 in [18]. Further, the concentration is 46 nM in data set [3], 252 nM in [8] and 1120 nM in data set [10]. In addition, the result in data set [4] was Active. For the same molecule, the EC50 in [5] came to 82.7 nM; in data set [20] it was 50.1 nM. In addition, in data set [6], the Vd was 1.6 L/kg. In addition, the %max in [7] came out at 76.8%; in data set [9], 50.5%. For the same molecule, the result in data set [11] was inactive. Also, the half-life in data set [12] was 7.42 h. For the same molecule, in [13], the concentration ratio (Kp) was determined as 0.4. The IC50 in [14] is > 30000 nM. In data set [15], this molecule had a Cp of 284 ng/mL. Besides, the CLint scaled at 1 µM was 34.2 mL/min/kg in data set [16] and 19 mL/min/kg in [19]. In data set [17], this molecule came in with a clearance of 3.1 mL/min/kg.

In data set [1], `CC(C)(C)Cc1noc2cc(Nc3n[nH]c4nccnc34)ccc12` gave a Drug uptake of 285 ng/g. Further, the fraction unbound at 4 h in [2] and in data set [18] was 0.023 throughout. Further, the figures for the concentration in [3], in data set [8] and in data set [10] were 627 nM, 958 nM and 450 nM, respectively. For the same molecule, the result in data set [4] was Active. In addition, the EC50 stood at 501 nM in data set [5] and 860 nM in [20]. The %max in data set [7] was 98.7%; in data set [9], 83.5%. Also, the “Cp(f)” value in data set [21] is on record as 11.2 nM. In data set [12], this molecule displayed a half-life of 1.46 h. The Kp in data set [13] was found to be 4.7. In addition, in data set [14], the IC50 amounted to 3200 nM. The molecule also showed a Cp in data set [15] of 60.5 ng/mL. Further, the CLint scaled at 1 µM was 62.5 mL/min/kg in data set [16] and 7.2 mL/min/kg in data set [19]. In [17], this molecule returned a clearance of 37.8 mL/min/kg.
